According to ChEMBL document CHEMBL3994624, “Antimalarial Pyrido[1,2-a]benzimidazoles: Lead Optimization, Parasite Life Cycle Stage Profile, Mechanistic Evaluation, Killing Kinetics, and in Vivo Oral Efficacy in a Mouse Model” (J Med Chem, 2017):
Converted amounts (≈) assume the structure as drawn. The source made the active and inactive calls. The calls are words filed in the database; no cut-off is given here.

Columns and labels:
Plasmodium falciparum [1] = experiment: Anti-plasmodial activity against chloroquine-sensitive Plasmodium falciparum NF54 late 4/5 stage gametocytes assessed as reduction in ATP levels after 24 hrs by BacTiter-Glo reagent based bioluminescence assay; assay type: functional; details: NF54, 24 h
Plasmodium falciparum [2] = experiment: Ratio of IC50 for chloroquine-sensitive Plasmodium falciparum NF54 early 2/3 stage gametocytes to IC50 for chloroquine-sensitive Plasmodium falciparum NF54 late 4/5 stage gametocytes; assay type: functional
In short: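 Early (stage II/III) and late (stage IV/V) gametocytes tested in parallel luciferase reporter assays; stage preference = EG IC50/LG IC50.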

Ferriprotoporphyrin IX [3] = experiment: Inhibition of beta hematin formation in water/NP40/DMSO solution after 5 hrs
Ferriprotoporphyrin IX [4] = experiment: Inhibition of beta hematin formation in ring stage of chloroquine-sensitive Plasmodium falciparum NF54 assessed as decrease in haemozoin level after 36 hrs by UV-vis spectra analysis
In short: (§1)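 Synchronized ring-stage parasites treated with increasing drug concentrations, then cellular fractionation. Free haem and haemozoin quantified as iron (fg/cell) and compared with untreated control; significance by p-values; parasite survival overlaid.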

Ferriprotoporphyrin IX [5] = experiment: Inhibition of beta hematin formation in ring stage of chloroquine-sensitive Plasmodium falciparum NF54 assessed as increase in free heme level after 36 hrs by UV-vis spectra analysis; in short: as §1
[6] = Selectivity index, ratio of IC50 for CHO cells to IC50 for chloroquine-sensitive Plasmodium falciparum NF54; assay type: toxicity; details: hamster, read-out: Ratio IC50
In short: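 Selectivity index = IC50 CHO / IC50 PfNF54.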

Huh-7 = experiment: Cytotoxicity against human HuH7 cells at 1 to 10 uM after 48 hrs by Alamarblue assay; assay type: cell-based; details: huh-7, 48 h
CHO = experiment: Cytotoxicity against CHO cells after by MTT assay; assay type: cell-based; details: Cricetulus griseus
Plasmodium falciparum [7] = experiment: Anti-plasmodial activity against multidrug resistant Plasmodium falciparum K1 by [3H]-hypoxanthine incorporation assay; assay type: functional
In short: (§2)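 P. falciparum asexual blood-stage growth inhibition by [3H]hypoxanthine incorporation; chloroquine and artesunate run as reference drugs in every experiment; IC50 given as mean of ≥2 independent experiments.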

[8] = Metabolic stability in Balb/c mouse liver microsomes assessed as compound remaining at 1 uM in presence of NADPH after 30 mins by LC-MS/MS analysis; assay type: ADME, microsome; details: read-out: Stability
In short: (§3)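 Mouse and human liver microsomes; % compound remaining after 30 min.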

[9] = Metabolic stability in human liver microsomes assessed as compound remaining at 1 uM in presence of NADPH after 30 mins by LC-MS/MS analysis; assay type: ADME, microsome; details: read-out: Stability; in short: as §3
Plasmodium falciparum [10] = experiment: Anti-plasmodial activity against chloroquine-sensitive Plasmodium falciparum NF54 by [3H]-hypoxanthine incorporation assay; assay type: functional; in short: as §2
Plasmodium berghei [11] = experiment: Antimalarial activity against GFP-fused Plasmodium berghei ANKA infected in mouse assessed as mouse mean survival days at 3 mg/kg, po administered once daily for 4 days; assay type: functional
In short: (§4)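 P. berghei-infected mice (n=3 per dose) dosed orally once daily on 4 consecutive days at 4, 24, 48 and 72 h after infection; compound in 90/10 Tween80/ethanol (v/v) diluted 10-fold with water. Read-outs were % parasitemia reduction, mean survival time in days and cure; mice with <40% parasitemia reduction euthanized on day 4.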

[12] = Kinetic solubility of the compound in FaSSIF at pH 6.5 after 2 hrs by shake flask method; assay type: physicochemical; details: read-out: Kinetic_solubility
Plasmodium berghei [13] = experiment: Antimalarial activity against GFP-fused Plasmodium berghei ANKA infected in mouse assessed as protection against parasitemia at 50 mg/kg, po administered once daily for 4 days measured 30 days post infection by light microscopy; assay type: functional, organism-based
In short: (§5)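 P. berghei-infected mice, 3 per group. Compound formulated in 90/10 Tween80/ethanol (v/v), diluted 10-fold with water, given orally once daily at 4, 24, 48 and 72 h post-infection. Outcomes: % parasitemia reduction versus untreated control, mean survival days, and cured/infected. Mice with <40% reduction euthanized on day 4.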

Mus musculus [14] = experiment: AUC (0 to infinity) in C57/Bl6 mouse at 2.5 mg/kg, iv by LC-MS method; assay type: ADME, organism-based; parameters: dose 2.5 mg/kg, time infinity, route intravenous; details: in vivo
In short: (§6)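 Mice (n=3) given a single intravenous dose of 2.5 mg/kg in dimethylacetamide:polyethylene glycol:propylene glycol/ethanol (4:1) at 1:3:6; 24 h sampling. Parameters were fitted by nonlinear mixed-effects two-compartment model with first-order elimination.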

Plasmodium berghei [15] = experiment: Antimalarial activity against GFP-fused Plasmodium berghei ANKA infected in mouse assessed as reduction in parasitemia at 50 mg/kg, po administered once daily for 4 days by flow cytometry relative to control; assay type: functional; parameters: scale not given: the % may be the effect or the level left; in short: as §5
Plasmodium berghei [16] = experiment: Antimalarial activity against GFP-fused Plasmodium berghei ANKA infected in mouse assessed as protection against parasitemia at 10 mg/kg, po administered once daily for 4 days measured 30 days post infection by light microscopy; assay type: functional, organism-based; in short: as §5
Plasmodium berghei [17] = experiment: Antimalarial activity against GFP-fused Plasmodium berghei ANKA infected in mouse assessed as protection against parasitemia at 3 mg/kg, po administered once daily for 4 days measured 30 days post infection by light microscopy; assay type: functional, organism-based; in short: as §5
[18] = Tmax in C57/Bl6 mouse at 10 mg/kg, po administered via gavage by LC-MS method; assay type: ADME, organism-based; details: in vivo
In short: (§7)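 Mice (n=3) given a single oral dose of 10 mg/kg as a suspension in […] HPMC; plasma sampled over 24 h. Parameters were estimated by nonlinear mixed-effects modelling with a two-compartment disposition model, first-order absorption and elimination.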

Mus musculus [19] = experiment: AUC (0 to infinity) in C57/Bl6 mouse at 10 mg/kg, po administered via gavage by LC-MS method; assay type: ADME, organism-based; parameters: dose 10 mg/kg, route oral, time infinity; details: in vivo; in short: as §7
[20] = Half life in C57/Bl6 mouse at 10 mg/kg, po administered via gavage by LC-MS method; assay type: ADME, organism-based; details: in vivo; in short: as §7
Plasmodium berghei [21] = experiment: Antimalarial activity against GFP-fused Plasmodium berghei ANKA infected in mouse assessed as reduction in parasitemia at 3 mg/kg, po administered once daily for 4 days by flow cytometry relative to control; assay type: functional; parameters: scale not given: the % may be the effect or the level left; in short: as §5
[22] = Clearance in C57/Bl6 mouse at 2.5 mg/kg, iv by LC-MS method; assay type: ADME, organism-based; details: in vivo; in short: as §6
Plasmodium berghei [23] = experiment: Antimalarial activity against GFP-fused Plasmodium berghei ANKA infected in mouse assessed as reduction in parasitemia at 30 mg/kg, po administered once daily for 4 days by flow cytometry relative to control; assay type: functional; parameters: scale not given: the % may be the effect or the level left; in short: as §5
Plasmodium berghei [24] = experiment: Antimalarial activity against GFP-fused Plasmodium berghei ANKA infected in mouse assessed as mouse mean survival days at 50 mg/kg, po administered once daily for 4 days; assay type: functional; in short: as §4
Plasmodium berghei [25] = experiment: Antimalarial activity against GFP-fused Plasmodium berghei ANKA infected in mouse assessed as mouse mean survival days at 30 mg/kg, po administered once daily for 4 days; assay type: functional; in short: as §4
Plasmodium berghei [26] = experiment: Antimalarial activity against GFP-fused Plasmodium berghei ANKA infected in mouse assessed as reduction in parasitemia at 10 mg/kg, po administered once daily for 4 days by flow cytometry relative to control; assay type: functional; parameters: scale not given: the % may be the effect or the level left; in short: as §5
[27] = Cmax in C57/Bl6 mouse at 10 mg/kg, po administered via gavage by LC-MS method; assay type: ADME, organism-based; parameters: dose 10 mg/kg, route oral; details: in vivo; in short: as §7
[28] = Oral bioavailability in C57/Bl6 mouse at 10 mg/kg administered via gavage by LC-MS method; assay type: ADME, organism-based; details: in vivo; in short: as §7
Plasmodium falciparum [29] = experiment: Anti-plasmodial activity against chloroquine-sensitive Plasmodium falciparum NF54 late 4/5 stage gametocytes after 48 hrs by luciferin-luciferase reaction based bioluminescence assay; assay type: functional; details: NF54, 48 h
[30] = Half life in C57/Bl6 mouse at 2.5 mg/kg, iv by LC-MS method; assay type: ADME, organism-based; details: in vivo; in short: as §6
[31] = Volume of distribution in C57/Bl6 mouse at 2.5 mg/kg, iv by LC-MS method; assay type: ADME, organism-based; details: in vivo; in short: as §6
Plasmodium berghei [32] = experiment: Antimalarial activity against GFP-fused Plasmodium berghei ANKA infected in mouse assessed as mouse mean survival days at 10 mg/kg, po administered once daily for 4 days; assay type: functional; in short: as §4
Plasmodium berghei [33] = experiment: Antimalarial activity against GFP-fused Plasmodium berghei ANKA infected in mouse assessed as protection against parasitemia at 6 mg/kg, po administered once daily for 4 days measured 30 days post infection by light microscopy; assay type: functional, organism-based
Plasmodium berghei [34] = experiment: Antimalarial activity against GFP-fused Plasmodium berghei ANKA infected in mouse assessed as protection against parasitemia at 25 mg/kg, po administered once daily for 4 days measured 30 days post infection by light microscopy; assay type: functional, organism-based
Plasmodium berghei [35] = experiment: Antimalarial activity against GFP-fused Plasmodium berghei ANKA infected in mouse assessed as protection against parasitemia at 12.5 mg/kg, po administered once daily for 4 days measured 30 days post infection by light microscopy; assay type: functional, organism-based
Plasmodium falciparum [36] = experiment: Ratio of IC50 for chloroquine-sensitive Plasmodium falciparum NF54 after 24 hrs to IC50 for chloroquine-sensitive Plasmodium falciparum NF54 after 72 hrs; assay type: functional

Compound	Ratio IC50 (Plasmodium falciparum [2])	IC50 (Ferriprotoporphyrin IX [3])	inhibition (Ferriprotoporphyrin IX [4])	inhibition (Ferriprotoporphyrin IX [5])	selectivity ratio [6]	Activity (Huh-7)	IC50 (CHO)	IC50 (Plasmodium falciparum [7])	remaining at 0.5 h, 1 µM [8]	remaining at 0.5 h, 1 µM [9]	IC50 (Plasmodium falciparum [10])	solubility kinetic at 2 h [12]	Activity (Plasmodium berghei [13])	Activity (Plasmodium berghei [17])	IC50 (Plasmodium falciparum [29])	other results
CCNCCNc1cc(-c2ccc(Cl)c(Cl)c2)c(C#N)c2nc3ccccc3n12	1.2	< 45000 nM	Dose-dependent effect	Dose-dependent effect	14	Non-Toxic	1550 nM	120 nM	65%	60%	110 nM	–	–	–	–	IC50 (Plasmodium falciparum [1]): 590 nM
CCNCCNc1cc(-c2ccc(C(F)(F)F)cc2)c(C#N)c2nc3cc(Cl)cc(Cl)c3n12	1.2	–	–	–	431	Non-Toxic	11200 nM	40 nM	87%	87%	30 nM	20 µM (≈ 9.85 µg/mL)	Active	inactive	1440 nM	MSD (Plasmodium berghei [11]): 16 days; AUC (Mus musculus [14]): 9.52 µM·h; Activity (Plasmodium berghei [15]): 98%; Activity (Plasmodium berghei [16]): inactive; Tmax [18]: > 10 h; AUC (Mus musculus [19]): 11.4 µM·h; half-life [20]: 21 h; Activity (Plasmodium berghei [21]): 99.4%; clearance [22]: 11 mL/min/kg; Activity (Plasmodium berghei [23]): 99.4%; MSD (Plasmodium berghei [24]): 30 days; MSD (Plasmodium berghei [25]): 30 days; Activity (Plasmodium berghei [26]): 99.4%; Cmax [27]: 220 nM; bioavailability [28]: 30%; half-life [30]: 21 h; Vd [31]: 19 L/kg; MSD (Plasmodium berghei [32]): 18 days
CCNCCNc1cc(-c2ccc(C(F)(F)F)cc2)c(C#N)c2nc3ccccc3n12 [listing 1 of 2 here]	–	–	Dose-dependent effect	Dose-dependent effect	–	–	–	–	–	–	–	–	inactive	inactive	–	Activity (Plasmodium berghei [33]): inactive; Activity (Plasmodium berghei [34]): inactive; Activity (Plasmodium berghei [35]): inactive
CCNCCNc1cc(-c2ccc(C(F)(F)F)cc2)c(C#N)c2nc3ccccc3n12 [listing 2 of 2 here]	2.4	< 45000 nM	–	–	13	Non-Toxic	1560 nM	–	97%	84%	–	< 5 µM	–	–	620 nM	Ratio IC50 (Plasmodium falciparum [36]): <1.5
